This note sets out measurements from ChEMBL document CHEMBL1125769 (J Med Chem, 1991).

“And” between values parts separate entries of the source, which are not always exact repeats. Equal entries are not always repeated. Square brackets hold non-standard residues; d marks the D form. Peptide text beside a SMILES is read from it. NMeA = CN[C@@H](C)C(=O)O; Ac5c = NC1(C(=O)O)CCCC1; Aib = CC(C)(N)C(=O)O; Sar = CNCC(=O)O

The test system of experiment [1] is Rattus norvegicus. Nature of the experiment: in vivo antagonist activity (ANG II like) is expressed by blood pressure increase (mHg) produced by […] iv injection of compound in rats. The class given is functional. In short, it runs like this:
(§1)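 Rat blood pressure assay after Regoli et al.; residual ANG II-like activity read as mmHg rise in blood pressure following a one microgram intravenous bolus of compound; n = 5.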

For experiment [2], the species on record is Rattus norvegicus. Briefly: In vitro antagonist activity expressed as pA2 was measured in rat uterus.
Experiment [3] is filed under the species Oryctolagus cuniculus. Briefly: In vitro agonist activity expressed as percent activity relative to ANG II was measured in rabbit aorta strip assay. Type of experiment: functional.
Experiment [4] deals with T1, Angiotensin II receptor (Rattus norvegicus) (UniProt P29089+P25095+P35351). Nature of the experiment: In vitro agonist activity relative to angiotensin II measured in rabbit aorta strip assay. Type of experiment: functional, tissue-based.
The target of experiment [5] is T1, Angiotensin II receptor (Rattus norvegicus). Briefly: In vivo agonist activity expressed as percent activity relative to angiotensin II in rat blood pressure assay. Type of experiment: functional, organism-based. The gist of the method: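 Rat blood pressure (pressor) assay in vivo, after Regoli et al.; ANG II-like activity given as percent activity relative to ANG II; n = 5.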

The subject of experiment [6] is Rattus norvegicus. Briefly: In vivo antagonist activity (ANG II like) expressed as blood pressure increase […] produced by […] iv injection of compound in rats. The class given is functional. The gist of the method:
as §1

Experiment [7] addresses T2, Angiotensin II receptor (Rattus norvegicus, UniProt P29089+P25095+P35351).
T2 sequence (P29089 whole entry): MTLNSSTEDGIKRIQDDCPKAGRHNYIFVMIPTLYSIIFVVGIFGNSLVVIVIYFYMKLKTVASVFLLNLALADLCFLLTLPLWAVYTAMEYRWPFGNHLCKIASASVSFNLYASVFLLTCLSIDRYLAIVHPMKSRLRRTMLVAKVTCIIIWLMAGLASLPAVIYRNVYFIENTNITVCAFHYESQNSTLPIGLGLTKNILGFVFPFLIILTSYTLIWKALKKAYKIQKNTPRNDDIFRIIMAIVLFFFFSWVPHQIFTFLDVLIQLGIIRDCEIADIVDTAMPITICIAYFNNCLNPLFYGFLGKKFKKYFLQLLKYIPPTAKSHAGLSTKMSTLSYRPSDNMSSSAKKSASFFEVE
T2 sequence (P25095 whole entry): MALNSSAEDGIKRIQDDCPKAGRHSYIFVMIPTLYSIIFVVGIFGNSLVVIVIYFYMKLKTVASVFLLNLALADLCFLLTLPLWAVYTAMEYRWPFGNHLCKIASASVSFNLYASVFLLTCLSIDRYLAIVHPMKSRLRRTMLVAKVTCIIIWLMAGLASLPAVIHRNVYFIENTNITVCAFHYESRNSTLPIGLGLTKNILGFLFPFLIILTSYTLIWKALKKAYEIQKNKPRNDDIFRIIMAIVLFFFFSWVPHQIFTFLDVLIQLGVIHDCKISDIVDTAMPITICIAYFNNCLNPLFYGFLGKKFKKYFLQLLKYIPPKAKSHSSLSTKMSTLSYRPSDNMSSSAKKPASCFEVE
T2 sequence (P35351 whole entry): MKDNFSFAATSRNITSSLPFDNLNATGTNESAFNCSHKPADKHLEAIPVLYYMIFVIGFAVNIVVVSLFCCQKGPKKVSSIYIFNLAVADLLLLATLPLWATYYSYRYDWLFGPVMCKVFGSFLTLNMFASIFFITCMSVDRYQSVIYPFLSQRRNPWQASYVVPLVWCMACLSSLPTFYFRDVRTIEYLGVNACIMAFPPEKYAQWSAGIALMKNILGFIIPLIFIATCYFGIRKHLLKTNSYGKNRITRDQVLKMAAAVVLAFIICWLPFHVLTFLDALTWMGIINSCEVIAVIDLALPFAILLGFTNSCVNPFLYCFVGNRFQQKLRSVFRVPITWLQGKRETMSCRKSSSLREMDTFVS
Nature of the experiment: In vitro antagonist activity (ANG II like) expressed as percent activity relative to ANG II in rabbit aorta strip assay. Type of experiment: functional, tissue-based.

The target in experiment [8] is T1, Angiotensin II receptor (Rattus norvegicus). Briefly: In vivo antagonist activity (ANG II like) expressed by blood pressure increase (mHg) produced by […] iv injection of compound in rats. Type of experiment: functional, organism-based. The gist of the method: as §1

As to `CC[C@H](C)[C@H](NC(=O)[C@@H]1CSCN1C(=O)[C@H](Cc1c[nH]cn1)NC(=O)[C@@H](NC(=O)[C@H](Cc1ccc(O)cc1)NC(=O)[C@@H](NC(=O)[C@H](CCCN=C(N)N)NC(=O)CNC)C(C)C)[C@@H](C)CC)C(=O)O`, the ID50 in experiment [1] is reported as 12.5 ng min-1 rat-1. In experiment [2], the pA2 was determined as 7.2.
Take `CC[C@H](C)[C@H](NC(=O)[C@H](Cc1ccc(O)cc1)NC(=O)[C@@H](NC(=O)[C@H](CCCN=C(N)N)NC(=O)CNC)C(C)C)C(=O)N[C@@H](Cc1c[nH]cn1)C(=O)N1CCC[C@H]1C(=O)N[C@@H](C)C(=O)O`: the Activity in experiment [3] was 0%; in experiment [4], 0.5%; in experiment [5], 15.1% and 10%. In addition, in experiment [6], the ID50 was 7.92 ng min-1 rat-1 and 15 ng min-1 rat-1.
Consider `CC[C@H](C)[C@H](NC(=O)[C@H](Cc1ccc(O)cc1)NC(=O)[C@@H](NC(=O)[C@H](CCCN=C(N)N)NC(=O)CNC)C(C)C)C(=O)N[C@@H](Cc1c[nH]cn1)C(=O)N1CCC[C@H]1C(=O)N[C@@H](Cc1ccccc1)C(=O)O`, for which the Activity came out at 180% in experiment [4] and 125% in experiment [5].
The corresponding values for `CNCC(=O)N[C@@H](CCCN=C(N)N)C(=O)N[C@H](C(=O)N[C@@H](Cc1ccc(O)cc1)C(=O)N1CSC(C)(C)[C@@H]1C(=O)N[C@@H](Cc1c[nH]cn1)C(=O)N1CCC[C@H]1C(=O)N[C@@H](Cc1ccccc1)C(=O)O)C(C)C` are 250% and 100%.
For `CC[C@H](C)[C@H](NC(=O)[C@H](Cc1ccc(O)cc1)NC(=O)[C@H](C)NC(=O)[C@H](CCCN=C(N)N)NC(=O)[C@@H](N)CC(=O)O)C(=O)N[C@@H](Cc1c[nH]cn1)C(=O)N1CCC[C@H]1C(=O)N[C@@H](Cc1ccccc1)C(=O)O` (H-DRAYIHPF-OH), in experiment [5], the Activity worked out at 80.5%.
On the same count and under the same terms, the figure for `CC[C@H](C)[C@H](NC(=O)[C@H](Cc1ccc(O)cc1)NC(=O)[C@@H]1CCCN1C(=O)[C@H](CCCN=C(N)N)NC(=O)[C@@H](N)CC(=O)O)C(=O)N[C@@H](Cc1c[nH]cn1)C(=O)N1CCC[C@H]1C(=O)N[C@@H](Cc1ccccc1)C(=O)O` (H-DRPYIHPF-OH) is 53%; for `CC[C@H](C)[C@H](NC(=O)[C@H](Cc1ccc(O)cc1)NC(=O)C1(NC(=O)[C@H](CCCN=C(N)N)NC(=O)[C@@H](N)CC(=O)O)CCCC1)C(=O)N[C@@H](Cc1c[nH]cn1)C(=O)N1CCC[C@H]1C(=O)N[C@@H](Cc1ccccc1)C(=O)O` (H-DR[Ac5c]YIHPF-OH) it is 2%.
Still for that read-out and setting: the same measure for `CC(C)[C@H](NC(=O)[C@H](Cc1ccc(O)cc1)NC(=O)C1(NC(=O)[C@H](CCCN=C(N)N)NC(=O)[C@@H](N)CC(=O)O)CCCC1)C(=O)N[C@@H](Cc1c[nH]cn1)C(=O)NC1(C(=O)N[C@@H](Cc2ccccc2)C(=O)O)CCCC1` (H-DR[Ac5c]YVH[Ac5c]F-OH): 1.5%; for `CC(C)[C@H](NC(=O)[C@H](Cc1ccc(O)cc1)NC(=O)C1(NC(=O)[C@H](CCCN=C(N)N)NC(=O)[C@@H](N)CC(=O)O)CCCC1)C(=O)N[C@@H](Cc1c[nH]cn1)C(=O)NC(C)(C)C(=O)N[C@@H](Cc1ccccc1)C(=O)O` (H-DR[Ac5c]YVH[Aib]F-OH): 1%; for `CC(C)[C@H](NC(=O)[C@H](Cc1ccc(O)cc1)NC(=O)C1(NC(=O)[C@H](CCCN=C(N)N)NC(=O)[C@@H](N)CC(=O)O)CCCC1)C(=O)N[C@@H](Cc1c[nH]cn1)C(=O)N(C)[C@@H](C)C(=O)N[C@@H](Cc1ccccc1)C(=O)O` (H-DR[Ac5c]YVH[NMeA]F-OH): 22%.
On the same count and under the same terms, the same measure for `CC[C@H](C)[C@H](NC(=O)[C@H](Cc1ccc(O)cc1)NC(=O)C(C)(C)NC(=O)[C@H](CCCN=C(N)N)NC(=O)[C@@H](N)CC(=O)O)C(=O)N[C@@H](Cc1c[nH]cn1)C(=O)N1CCC[C@H]1C(=O)N[C@@H](Cc1ccccc1)C(=O)O` (H-DR[Aib]YIHPF-OH): 1%.
With `CC[C@H](C)[C@H](NC(=O)[C@@H]1CCCN1C(=O)[C@H](Cc1c[nH]cn1)NC(=O)[C@@H](NC(=O)[C@H](Cc1ccc(O)cc1)NC(=O)[C@H](C)NC(=O)[C@H](CCCN=C(N)N)NC(=O)CNC)[C@@H](C)CC)C(=O)O` (H-[Sar]RAYIHPI-OH), the pA2 in experiment [7] was 8.3. For the same molecule, the Activity was found to be 0% in experiment [4] and 7.5% in experiment [5]. This molecule returned an ID50 (ng min-1 rat-1) in experiment [8] of 25.
`CC[C@H](C)[C@H](NC(=O)[C@H](C)N(C)C(=O)[C@H](Cc1c[nH]cn1)NC(=O)[C@@H](NC(=O)[C@H](Cc1ccc(O)cc1)NC(=O)[C@@H](NC(=O)[C@H](CCCN=C(N)N)NC(=O)CNC)C(C)C)[C@@H](C)CC)C(=O)O` (H-[Sar]RVYIH[NMeA]I-OH) had a pA2 in experiment [7] of 8.4. This molecule registered an Activity in experiment [4] of 0%. For the same molecule, the ID50 (ng min-1 rat-1) in experiment [8] turned out to be 20.
The corresponding values for `CC[C@H](C)[C@H](NC(=O)[C@@H]1CCCN1C(=O)[C@H](Cc1c[nH]cn1)NC(=O)[C@@H]1CCCN1C(=O)[C@H](Cc1ccc(O)cc1)NC(=O)[C@@H](NC(=O)[C@H](CCCN=C(N)N)NC(=O)CNC)C(C)C)C(=O)O` (H-[Sar]RVYPHPI-OH) are 8.7, 0% and 20.
The corresponding values for `CC[C@H](C)[C@H](NC(=O)[C@@H]1CCCN1C(=O)[C@H](Cc1c[nH]cn1)NC(=O)C1(NC(=O)[C@H](Cc2ccc(O)cc2)NC(=O)[C@@H](NC(=O)[C@H](CCCN=C(N)N)NC(=O)CNC)C(C)C)CCCC1)C(=O)O` (H-[Sar]RVY[Ac5c]HPI-OH) are 8.3, 0% and 10.
The molecule `CC[C@H](C)[C@H](NC(=O)[C@@H]1CCCN1C(=O)[C@H](Cc1c[nH]cn1)NC(=O)[C@@H](NC(=O)[C@H](Cc1ccc(O)cc1)NC(=O)C(C)(C)NC(=O)[C@H](CCCN=C(N)N)NC(=O)CNC)[C@@H](C)CC)C(=O)O` (H-[Sar]R[Aib]YIHPI-OH) came in with a pA2 in experiment [7] of 7. The results for the Activity in experiment [4] and in experiment [5] were 0% and 3%, respectively. Besides, the ID50 (ng min-1 rat-1) in experiment [8] came out at 50.
With `CC[C@H](C)[C@H](NC(=O)[C@@H]1CCCN1C(=O)[C@H](Cc1c[nH]cn1)NC(=O)[C@@H](NC(=O)[C@H](Cc1ccc(O)cc1)NC(=O)[C@H](C)N(C)C(=O)[C@H](CCCN=C(N)N)NC(=O)CNC)[C@@H](C)CC)C(=O)O` (H-[Sar]R[NMeA]YIHPI-OH), in experiment [7], the pA2 is 8.9. In experiment [4], this molecule registered an Activity of 0%. In experiment [8], the ID50 (ng min-1 rat-1) worked out at 25.
In experiment [7], `CC[C@@H](C)[C@@H](NC(=O)[C@H](Cc1ccc(O)cc1)NC(=O)[C@H](C)N(C)C(=O)[C@H](CCCN=C(N)N)NC(=O)CNC)C(=O)N[C@@H](Cc1c[nH]cn1)C(=O)N1CCC[C@H]1C(=O)NC(Cc1ccccc1)C(=O)O` (stereo in doubt) had a pA2 of less than 6. Also, the Activity in experiment [4] is 0%; in experiment [5] it was 10%. In addition, in experiment [8], the ID50 (ng min-1 rat-1) came to 100.

As usually defined, the pA2 is a measure of antagonist potency on a negative log scale. Read a high pA2 as higher antagonist potency.
